Measured values taken from ChEMBL document CHEMBL1137737, “Synthesis, antimicrobial and cytotoxic activities of 1,3,4-oxadiazoles, 1,3,4-thiadiazoles and 1,2,4-triazoles” (Eur J Med Chem, 2009).
≈ marks a conversion by molar mass, not a printed value.

Key:
Assay type in all cases: functional
[1] = system: Curvularia lunata; assay: Antifungal activity against Curvularia lunata NCIM 716 at 100 ug/disk after 48 hrs by agar disc-diffusion method; details: NCIM 716, 48 h, read-out: DIZ
Summary of the method: (§1)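 Sterile 6 mm filter-paper discs are soaked in compound solution in DMSO and placed on nutrient agar plates already inoculated with each organism. Plates are incubated at 37 °C. The diameter of the growth-inhibition zone is read after 24 h for bacteria and after 48 h for fungi.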

[2] = system: Proteus vulgaris; assay: Antibacterial activity against Proteus vulgaris NCIM 2027 at 200 ug/disk after 24 hrs by agar disc-diffusion method; details: NCIM 2027, 24 h, read-out: DIZ; summary of the method: as §1
[3] = system: Staphylococcus aureus; assay: Antibacterial activity against Staphylococcus aureus NCIM 5021 at 100 ug/disk after 24 hrs by agar disc-diffusion method; details: NCIM 5021, 24 h, read-out: DIZ; summary of the method: as §1
[4] = system: Aspergillus niger; assay: Antifungal activity against Aspergillus niger NCIM 596 at 200 ug/disk after 48 hrs by agar disc-diffusion method; details: NCIM 596, 48 h, read-out: DIZ; summary of the method: as §1
[5] = system: Staphylococcus aureus; assay: Antibacterial activity against Staphylococcus aureus NCIM 5021 after 24 hrs by microdilution susceptibility method; details: NCIM 5021, 24 h
Summary of the method: (§2)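 This is a microdilution susceptibility test. Organism suspensions are inoculated into wells holding the dilution series, then incubated at 36 °C for 24 h (bacteria) or 48 h (fungi). MIC is the lowest concentration giving no turbidity, i.e. complete inhibition of visible growth.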

[6] = system: Bacillus subtilis; assay: Antibacterial activity against Bacillus subtilis NCIM 2063 at 100 ug/disk after 24 hrs by agar disc-diffusion method; details: NCIM 2063, 24 h, read-out: DIZ; summary of the method: as §1
[7] = system: Curvularia lunata; assay: Antifungal activity against Curvularia lunata NCIM 716 at 200 ug/disk after 48 hrs by agar disc-diffusion method; details: NCIM 716, 48 h, read-out: DIZ; summary of the method: as §1
[8] = system: Fusarium solani; assay: Antifungal activity against Fusarium solani NCIM 1330 after 48 hrs by microdilution susceptibility method; details: NCIM 1330, 48 h; summary of the method: as §2
[9] = system: Klebsiella pneumoniae; assay: Antibacterial activity against Klebsiella pneumoniae NCIM 2957 at 200 ug/disk after 24 hrs by agar disc-diffusion method; details: NCIM 2957, 24 h, read-out: DIZ; summary of the method: as §1
[10] = system: Bacillus subtilis; assay: Antibacterial activity against Bacillus subtilis NCIM 2063 after 24 hrs by microdilution susceptibility method; details: NCIM 2063, 24 h; summary of the method: as §2
[11] = system: Fusarium solani; assay: Antifungal activity against Fusarium solani NCIM 1330 at 100 ug/disk after 48 hrs by agar disc-diffusion method; details: NCIM 1330, 48 h, read-out: DIZ; summary of the method: as §1
[12] = system: Curvularia lunata; assay: Antifungal activity against Curvularia lunata NCIM 716 after 48 hrs by microdilution susceptibility method; details: NCIM 716, 48 h; summary of the method: as §2
[13] = system: Staphylococcus aureus; assay: Antibacterial activity against Staphylococcus aureus NCIM 5021 at 200 ug/disk after 24 hrs by agar disc-diffusion method; details: NCIM 5021, 24 h, read-out: DIZ; summary of the method: as §1
[14] = system: Klebsiella pneumoniae; assay: Antibacterial activity against Klebsiella pneumoniae NCIM 2957 at 100 ug/disk after 24 hrs by agar disc-diffusion method; details: NCIM 2957, 24 h, read-out: DIZ; summary of the method: as §1
[15] = system: Bacillus subtilis; assay: Antibacterial activity against Bacillus subtilis NCIM 2063 at 200 ug/disk after 24 hrs by agar disc-diffusion method; details: NCIM 2063, 24 h, read-out: DIZ; summary of the method: as §1
[16] = system: Aspergillus niger; assay: Antifungal activity against Aspergillus niger NCIM 596 at 100 ug/disk after 48 hrs by agar disc-diffusion method; details: NCIM 596, 48 h, read-out: DIZ; summary of the method: as §1
[17] = system: Fusarium solani; assay: Antifungal activity against Fusarium solani NCIM 1330 at 200 ug/disk after 48 hrs by agar disc-diffusion method; details: NCIM 1330, 48 h, read-out: DIZ; summary of the method: as §1
[18] = system: Proteus vulgaris; assay: Antibacterial activity against Proteus vulgaris NCIM 2027 at 100 ug/disk after 24 hrs by agar disc-diffusion method; details: NCIM 2027, 24 h, read-out: DIZ; summary of the method: as §1
[19] = system: Proteus vulgaris; assay: Antibacterial activity against Proteus vulgaris NCIM 2027 after 24 hrs by microdilution susceptibility method; details: NCIM 2027, 24 h; summary of the method: as §2
[20] = system: Aspergillus niger; assay: Antifungal activity against Aspergillus niger NCIM 596 after 48 hrs by microdilution susceptibility method; details: NCIM 596, 48 h; summary of the method: as §2

| Structure (SMILES) | zone of inhibition at 100 µg/disc [1] | zone of inhibition at 200 µg/disc [2] | zone of inhibition at 100 µg/disc [3] | zone of inhibition at 200 µg/disc [4] | MIC [5] | zone of inhibition at 100 µg/disc [6] | zone of inhibition at 200 µg/disc [7] | MIC [8] | zone of inhibition at 200 µg/disc [9] | MIC [10] | zone of inhibition at 100 µg/disc [11] | MIC [12] | zone of inhibition at 200 µg/disc [13] | zone of inhibition at 100 µg/disc [14] | zone of inhibition at 200 µg/disc [15] | zone of inhibition at 100 µg/disc [16] | zone of inhibition at 200 µg/disc [17] | zone of inhibition at 100 µg/disc [18] | MIC [19] | MIC [20] |
| --- | --- | --- | --- | --- | --- | --- | --- | --- | --- | --- | --- | --- | --- | --- | --- | --- | --- | --- | --- | --- |
| O=S(=O)(Cc1nnc(-c2ccccc2)s1)c1ccccc1 | 16 mm | 20 mm | 19 mm | 17 mm | 400 µg/mL (≈ 1260 µM) | 15 mm | 19 mm | 400 µg/mL (≈ 1260 µM) | 18 mm | 400 µg/mL (≈ 1260 µM) | 18 mm | 400 µg/mL (≈ 1260 µM) | 21 mm | 16 mm | 17 mm | 15 mm | 22 mm | 18 mm |  |  |
| Nn1c(CS(=O)(=O)c2ccc(Cl)cc2)nnc1-c1ccccc1 | 22 mm | 21 mm | 19 mm | 22 mm | 400 µg/mL (≈ 1150 µM) | 17 mm | 25 mm | 200 µg/mL (≈ 573 µM) | 19 mm | 400 µg/mL (≈ 1150 µM) | 21 mm | 200 µg/mL (≈ 573 µM) | 23 mm | 17 mm | 20 mm | 19 mm | 24 mm | 18 mm | 400 µg/mL (≈ 1150 µM) | 200 µg/mL (≈ 573 µM) |
| Nn1c(CS(=O)(=O)c2ccccc2)nnc1-c1ccccc1Cl | 22 mm | 18 mm | 17 mm | 21 mm | 400 µg/mL (≈ 1150 µM) | 19 mm | 25 mm | 400 µg/mL (≈ 1150 µM) | 20 mm | 200 µg/mL (≈ 573 µM) | 23 mm | 200 µg/mL (≈ 573 µM) | 20 mm | 17 mm | 22 mm | 18 mm | 25 mm | 16 mm |  |  |
| O=S(=O)(Cc1nnc(-c2ccccc2Cl)o1)c1ccc(Cl)cc1 | 17 mm | 19 mm | 15 mm | 16 mm | 400 µg/mL (≈ 1080 µM) | 16 mm | 19 mm | 400 µg/mL (≈ 1080 µM) | 17 mm | 400 µg/mL (≈ 1080 µM) | 16 mm | 400 µg/mL (≈ 1080 µM) | 18 mm | 14 mm | 17 mm | 15 mm | 19 mm | 16 mm |  |  |
| Nn1c(CS(=O)(=O)c2ccccc2)nnc1-c1ccccc1 | 20 mm | 18 mm | 16 mm | 22 mm | 400 µg/mL (≈ 1270 µM) | 14 mm | 24 mm | 400 µg/mL (≈ 1270 µM) | 18 mm | 400 µg/mL (≈ 1270 µM) | 22 mm | 400 µg/mL (≈ 1270 µM) | 18 mm | 15 mm | 17 mm | 19 mm | 25 mm | 16 mm |  |  |
| O=S(=O)(Cc1nnc(-c2ccccc2Cl)s1)c1ccccc1 | 18 mm | 19 mm | 20 mm | 18 mm | 400 µg/mL (≈ 1140 µM) | 15 mm | 21 mm | 400 µg/mL (≈ 1140 µM) | 21 mm | 400 µg/mL (≈ 1140 µM) | 19 mm | 400 µg/mL (≈ 1140 µM) | 23 mm | 17 mm | 18 mm | 15 mm | 22 mm | 16 mm |  | 400 µg/mL (≈ 1140 µM) |
